Source: PubChem BioAssay
In the library only some 3.7% were active in any assay of this set; here they are far more common.
TAAR1 antag – human TAAR1 antagonists, primary screen, Fluo-8 calcium fluorescence, CHO RD-HGA16 cells. Trace amine-associated receptor 1 (Homo sapiens), Q96RJ0. antagonist. inhibition, % at 3 µM. 1.5% of 360,000 active. AID 624466, 2012;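 active means inhibition above a per-plate cutoff, the mean inhibition of test compounds on that plate plus 3 SD, cut at about 49% in these data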;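 further: 0% = DMSO plus EC80 beta-PEA response and 100% = DMSO alone without agonist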
Target sequence (Q96RJ0 whole entry, looked up): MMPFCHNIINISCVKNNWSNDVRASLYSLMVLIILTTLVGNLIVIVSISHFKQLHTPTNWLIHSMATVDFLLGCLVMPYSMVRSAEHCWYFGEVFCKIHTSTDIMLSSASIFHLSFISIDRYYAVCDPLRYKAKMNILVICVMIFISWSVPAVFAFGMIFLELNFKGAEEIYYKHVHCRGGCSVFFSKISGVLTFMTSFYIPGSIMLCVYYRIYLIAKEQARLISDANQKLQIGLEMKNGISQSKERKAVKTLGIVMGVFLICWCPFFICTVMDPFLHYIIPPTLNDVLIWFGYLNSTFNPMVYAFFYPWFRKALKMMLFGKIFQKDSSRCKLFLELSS
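Assay system: RD-HGA16 CHO cells with stable hTAAR1 and Gα16 / Reagent: EC80 β-phenethylamine stimulus / Doses: 3 µM, single point / Timing: dye loading 75 min at 37 °C, then 30 min room temperature / Measured by: Fluo-8 intracellular calcium dye fluorescence, real-time kinetic reads / Controls: vehicle wells and EC80 agonist wells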
TAAR1 agonist – human TAAR1 agonists, primary screen, Fluo-8 calcium fluorescence, CHO RD-HGA16 cells; Trace amine-associated receptor 1 (Homo sapiens), Q96RJ0; vehicle wells 0%, saturating PEA agonist 100%; activation, % at 3 µM; 0.99% of 360,000 active; AID 624467, 2012;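 active means activation above the mean activation of all test compounds in the run plus 3 SD, cut at about 38% in these data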
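Assay system – CHO-derived RD-HGA16 cells with stable Gα16 and human TAAR1 · Compound dosing – one-point dosing at 3 µM (nominal) · Incubation – 17-24 h seeding, 75 min 37 °C dye, 30 min RT · Measured by – kinetic Fluo-8 calcium fluorescence · Control set – DMSO vehicle as 0%, PEA at EC100 as 100% · Repeats – single well for each compound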
rCAG binder – binders of r(CAG) RNA repeats, primary screen, biochemical, fluorescence; r(CAG) RNA repeat, TO-PRO-1 dye displacement fluorescence; inhibition, % at 3 µM; 1.3% of 370,000 active;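 active means inhibition above the plate cutoff, the mean of all test compounds on that plate plus 3 SD, cut at about 35% in these data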;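 further: 0% = DMSO alone and 100% = 100 µM mitoxantrone as full dye displacement; higher means more dye released from RNA so lower well fluorescence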
NS3 helicase inh – inhibitors of HCV NS3 helicase, primary screen, biochemical, Cy5 molecular beacon fluorescence; Hepatitis C virus NS3 helicase; NS3 helicase DNA unwinding; inhibition, % at 10.9 µM; 0.56% of 290,000 active; AID 1800, 2009;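 active means inhibition above the mean of all tested compounds plus 3 SD, set per campaign, cut at about 35% in these data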;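 further: 0% = DMSO wells and 100% = thioflavine S control wells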
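Measured by: Cy5 fluorescence, 0 and 60 min reads / Assay system: NS3 helicase fragment of HCV / Control set: low DMSO, high thioflavine S at 110 µM / Times: 1 h reaction at 25 °C, ATP-initiated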
HCV core dimer – inhibitors of HCV core protein dimerization, primary screen, biochemical, TR-FRET, high-throughput. AID 1899, 2009. 0.33% of 300,000 active. TR-FRET GST/Flag-core106 dimerization, 1536-well. inhibition, % at 5 µM;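 active means inhibition above the mean of all tested compounds plus 3 SD, set per screening campaign, cut at about 45% in these data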
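Material: GST/Flag-tagged HCV core106 proteins. Incubation: 4 h, 22.5 °C incubation. Read-out basis: inhibition (%) from 671 over 617 nm ratio. Measured by: TR-FRET, excitation 340 nm, emission 617 and 671 nm.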
TAAR1 ag confirm – human TAAR1 agonists, retest of hits, confirmation, Fluo-8 calcium fluorescence, CHO RD-HGA16 cells. shares compounds with TAAR1 agonist. scaled: DMSO 0%, maximal phenethylamine 100%. activation, % at 3 µM. 82% of 2,400 active. AID 651783, 2012;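 active means activation above a cutoff set at the run's mean compound activation plus 3 SD, cut at about 39% in these data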
Ga16 nonsel ag – nonselective calcium mobilization agonists, CHO-Ga16 cells, counter-screen for hTAAR1 agonist project, cell-based, fluorescence, CHO-Ga16 parental line; shares compounds with TAAR1 agonist; Fluo-8 calcium fluorescence; normalized to maximal ATP response, DMSO zero; activation, % at 3 µM; 50% of 2,400 active;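 active means activation above the run cutoff, the mean activation over all tested wells plus 3 SD, cut at about 12% in these data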;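 further: 0% = DMSO wells and 100% = maximal ATP response on the peak over basal ratio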
TAAR1 desensitize – TAAR1 desensitization by agonist hits, confirmation, counter-screen for TAAR1 agonist project, cell-based, fluorescence, tachyphylaxis. CHO RD-HGA16 hTAAR1, Fluo-8 calcium, beta-PEA response inhibition. AID 651951, 2012. shares compounds with TAAR1 agonist. inhibition, % at 3 µM. 46% of 2,400 active;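 active means inhibition above the run cutoff, the mean inhibition of all test compounds plus 3 SD, cut at about 49% in these data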;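 further: beta-PEA stimulus applied at its EC80; loss of beta-PEA calcium signal after compound pretreatment read as receptor desensitization; 0% = DMSO with beta-PEA at EC80 and 100% = DMSO alone without agonist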
Ga16 nonsel ant – inhibition of ATP-evoked calcium response in CHO-Ga16 cells, counter-screen for TAAR1 agonist project, cell-based, fluorescence; shares compounds with TAAR1 agonist; CHO-Ga16 ATP-induced calcium, Fluo-8 fluorescence; inhibition, % at 3 µM; 39% of 2,400 active;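 active means inhibition above the plate's mean compound inhibition plus 3 SD, computed per plate, cut at about 22% in these data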;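 further: 0% = EC80 ATP with DMSO and 100% = DMSO wells without ATP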
* marks the source's active call; other numbers are inactive results; i = inactive; nt = not tested or not shown.

SMILES	TAAR1 antag	TAAR1 agonist	rCAG binder	NS3 helicase inh	HCV core dimer	TAAR1 ag confirm	Ga16 nonsel ag	TAAR1 desensitize	Ga16 nonsel ant
CN(CCO)c1ccc2c(c1)Oc1ccccc1CN(Cc1cn(Cc3ccc(C(F)(F)F)cc3)nn1)S2(=O)=O	nt	nt	6	nt	nt	nt	nt	nt	nt
CCOc1ccc(NS(=O)(=O)c2ccc(C(=O)N3CC(C)OC(C)C3)cc2)cc1 (configuration not stated)	79*	130*	1	nt	nt	119*	91*	79*	40*
CC(C)(C)c1ccc(C#C[C@@H]2C=C[C@H]3OC(=O)CC/C=C/CCC(=O)OC[C@H]3O2)cc1	-5	0	7	nt	nt	nt	nt	nt	nt
Nc1nc(CN2CCc3ccccc3C2)nc(Nc2ccccc2)n1	19	59*	-3	-26	-3	85*	1	47	10
O=C(NCCc1ccccc1F)c1cc2ccccn2n1	nt	nt	-1	nt	nt	nt	nt	nt	nt
C[C@@H]1[C@@H](O)C[C@@]2(C[C@H](O)c3cc(Cl)cc(Cl)c3O2)O[C@H]1c1ccccc1Cl	nt	nt	0	nt	nt	nt	nt	nt	nt
Cc1ccc(NS(=O)(=O)c2ccc(NS(=O)(=O)c3cccs3)cc2)cc1	-2	21	32	-9	9	nt	nt	nt	nt
C#CCNC(=O)C[C@H]1C[C@@]2(C(=O)OC)C(=C[C@H](COCc3ccccc3)O[C@@H]2C)N(CCc2ccc(OC)c(OC)c2)C1=O	nt	nt	4	nt	nt	nt	nt	nt	nt
O=C(CSc1nc2scc(-c3ccccc3)c2c(=O)[nH]1)NCCc1ccccc1	23	64*	1	8	5	64*	9	33	15
Cc1ccc(C(=O)Nc2ccc(Br)cc2)cc1S(=O)(=O)Nc1ccccn1	0	66*	6	-3	6	10	5	6	15
COc1ccc(C[C@@H]2CN3C(=NC[C@@H]3C)N2CCNC(=O)c2ccc(C)c(Br)c2)cc1	4	45*	9	-37	0	54*	15*	6	11
C=CCOC(=O)CCC(=O)Nc1cccc2ccccc12	-21	3	4	-6	6	nt	nt	nt	nt
COc1ccc2c(c1)CN1CN(C3CCCC3)S(=O)(=O)CC21 (configuration not stated)	nt	nt	9	nt	nt	nt	nt	nt	nt
CCNc1ccc2noc3c2c1C(=O)c1ccccc1-3	90*	318*	i	21	-125	114*	127*	66*	66*
Cc1ccc(S(=O)(=O)Nc2ccc(NC(=O)c3c(F)c(F)c(F)c(F)c3F)cc2)cc1	66*	117*	13	14	2	115*	71*	100*	67*
O=C(O)c1ccc(N/N=C/C=C/c2ccccc2[N+](=O)[O-])cc1	48	66*	7	6	-16	51*	21*	53*	36*
O=C(O)c1ccccc1C(=O)NCCc1ccc(Cl)cc1	17	60*	1	0	1	61*	7	27	9
Cc1cccc(NC(=O)C(=O)NCc2ccc3c(c2)OCO3)c1C	36	56*	-4	9	2	10	1	1	-1
O=c1[nH]c(=O)n(Cc2ccco2)c2c1C(C(F)(F)F)(C(F)(F)F)N=C(CCC1CCCCC1)N2	26	58*	1	6	6	38*	21*	56*	35*
CCOC(=O)c1c(C)n(-c2ccc(C)cc2)c2c(C(C(C)=O)C(=O)O)c(Br)c(O)c(O)c12 (configuration not stated)	10	14	11	8	8	nt	nt	nt	nt
Cc1occc1-c1nnc(SCC(=O)N2CCN(c3ncccn3)CC2)n1-c1ccccc1	nt	nt	2	nt	nt	nt	nt	nt	nt
CC1=NN(c2ccccc2)C(=O)/C1=C\c1cn(-c2ccccc2)nc1C	3	15	-1	7	2	nt	nt	nt	nt
CCOc1ccc2nc(NS(=O)(=O)c3ccc(NC(C)=O)cc3)sc2c1	-3	1	21	2	-15	nt	nt	nt	nt
Cc1nn(Cc2ccccc2Cl)c(C)c1C(=O)NC1=NCCS1	-8	5	-2	2	-4	nt	nt	nt	nt
Cc1cccc(OCCC(=O)OCC(=O)N2c3ccccc3NC(=O)C2(C)C)c1	41	12	1	nt	nt	nt	nt	nt	nt
SMILES	TAAR1 antag	TAAR1 agonist	rCAG binder	NS3 helicase inh	HCV core dimer	TAAR1 ag confirm	Ga16 nonsel ag	TAAR1 desensitize	Ga16 nonsel ant
Cc1ccc(C(=O)Nc2cccc(-c3cnc4ccccc4n3)c2)cc1	1	3	-2	4	7	nt	nt	nt	nt
CN1CCNC(=O)C1CC(=O)NCCc1ccccc1F (configuration not stated)	30	74*	1	-14	-3	89*	2	59*	6
Oc1ccc(C=NCCc2ccccc2)cc1	nt	nt	3	14	-5	nt	0	nt	-4
CC1NC(C)c2c(ccc3ccccc23)O1 (configuration not stated)	nt	nt	5	nt	nt	nt	1	nt	6
O=C1CC(c2ccc(O)c(O)c2)Oc2cc(O)cc(O)c21 (configuration not stated)	11	1	7	nt	1	nt	nt	nt	nt
CCN(CC)C(=O)CC[C@H]1CC[C@]2(CCCN(Cc3cccs3)C2)O1	nt	nt	-2	nt	nt	nt	nt	nt	nt
CC(CCc1ccccc1)NCC#N (configuration not stated)	-15	53*	1	-12	-3	51*	0	8	6
Nc1[nH]c(C(=O)c2ccccc2)c(-c2cccc3ccccc23)c1C(=O)NCc1ccc(Cl)cc1Cl	-28	0	10	nt	nt	nt	nt	nt	nt
COC(=O)C1CCCN(C(=O)C(Cc2ccc3c(c2)OCO3)NC(C)=O)C1 (configuration not stated)	nt	nt	1	nt	nt	nt	nt	nt	nt
